Source: PMC12892081 (Acta Pharmaceutica Sinica. B, 2025)
Where a SMILES comes first, the peptide text is derived from it. Bridges are numbered along the chain shown (N, C = ends). The star is where a group is joined. 5FAM = O=C1OC2(c3ccc(O)cc3Oc3cc(O)ccc32)c2ccc(C(=O)*)cc21

Key:
[1] = In vitro skin penetration across excised rat skin; format: in vitro ADME, SD rats; conditions: for skin permeability compared to the other CPPs: FAM-CPP conjugates, excised rat back skin, P < 0.01
Method in brief: (§1)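 Valia-Chien diffusion cells at 37 ± 0.5 °C, stirred at 250 rpm, with excised rat back skin or Berkshire pig skin. Donor held 50 μmol/L N-terminally FAM-labelled peptide or free FAM in 0.9% NaCl with 0.5% (v/v) DMSO. Receiver sampled at 0–5 h and replaced with fresh saline; fluorescence read at 492 nm. Cumulative amount and Papp derived; at least 4 replicates.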

[2] = In vitro skin penetration across excised pig skin; format: in vitro ADME, Berkshire pig; conditions: FAM-peptide conjugate vs free FAM, donor 50 μmol/L
Method in brief: as §1

B16F10 cells = assay: Calcein-AM/PI double staining of B16F10 cells; format: cell-based; conditions: 15 μmol/L, 48 h, vs control group
Method in brief: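 B16F10 cells exposed 48 h to 15 μmol/L agents, then stained with a Calcein-AM/PI double staining kit (calcein marks live cells green, PI marks dead cells red). Imaged by inverted fluorescence microscopy.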

[3] = system: human keratinocyte cells (HeKa cells); assay: HeKa cell viability; format: cell-based; conditions: 50 μmol/L FAM-CPP conjugate, exposure 72 h, CCK-8, n = 3
Method in brief: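 HeKa cells exposed to 50 μmol/L FAM or FAM–peptide conjugate for 48 and 72 h. Viability read with CCK-8; n = 3.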

CC[C@H](C)[C@H](NC(=O)[C@H](CCC(N)=O)NC(=O)[C@H](CCCNC(=N)N)NC(=O)c1ccc2c(c1)C(=O)OC21c2ccc(O)cc2Oc2cc(O)ccc21)C(=O)N[C@@H](CCCCN)C(=O)N[C@@H](Cc1c[nH]c2ccccc12)C(=O)N[C@@H](Cc1c[nH]c2ccccc12)C(=O)N[C@@H](Cc1ccccc1)C(=O)N[C@@H](Cc1c[nH]c2ccccc12)C(=O)N[C@@H](Cc1c[nH]c2ccccc12)C(=O)N[C@@H](CCCNC(=N)N)C(=O)N[C@@H](CCCNC(=N)N)C(=O)N[C@@H](CCSC)C(=O)N[C@@H](CCCCN)C(=O)N[C@@H](Cc1c[nH]c2ccccc12)C(=O)N[C@@H](CCCCN)C(=O)N[C@@H](CCCCN)C(=O)O [FAM-589WP] (5FAM-RQIKWWFWWRRMKWKK-OH)
increase in Papp compared to free FAM, rat skin ([1]; FAM-peptide conjugate vs free FAM, excised rat skin, donor 50 μmol/L): 72 fold | increase in Papp compared to free FAM, pig skin [2]: 60 fold

O=c1[nH]c(=O)n([C@H]2C[C@H](O)[C@@H](CO)O2)cc1F [FUdR, 5-fluoro-2ʹ-deoxyuridine]
live cell density / dead cells by Calcein-PI staining (B16F10 cells): notable decrease in live cell density

CC[C@H](C)[C@H](NC(=O)[C@H](CCCCN)NC(=O)[C@@H](NC(=O)[C@H](CCC(N)=O)NC(=O)[C@H](CCCNC(=N)N)NC(=O)c1ccc2c(c1)C(=O)OC21c2ccc(O)cc2Oc2cc(O)ccc21)[C@@H](C)CC)C(=O)N[C@@H](Cc1c[nH]c2ccccc12)C(=O)N[C@@H](Cc1ccccc1)C(=O)N[C@@H](CCC(N)=O)C(=O)N[C@@H](CC(N)=O)C(=O)N[C@@H](CCCNC(=N)N)C(=O)N[C@@H](CCCNC(=N)N)C(=O)N[C@@H](CCSC)C(=O)N[C@@H](CCCCN)C(=O)N[C@@H](Cc1c[nH]c2ccccc12)C(=O)N[C@@H](CCCCN)C(=O)N[C@@H](CCCCN)C(=O)O [Penetratin]
skin permeability compared to the other CPPs ([1]; donor 50 μmol/L): significantly higher than the other CPPs | cytotoxicity to HeKa cells [3]: did not display cytotoxicity

C[C@H](NC(=O)c1ccc2c(c1)C(=O)OC21c2ccc(O)cc2Oc2cc(O)ccc21)C(=O)N[C@H]1CSSC[C@@H](C(=O)NCC(=O)O)NC(=O)[C@H](CCC(N)=O)NC(=O)[C@H](Cc2c[nH]cn2)NC(=O)[C@H](CCC(N)=O)NC(=O)[C@H]([C@@H](C)O)NC(=O)[C@H](CO)NC(=O)CNC(=O)[C@H]([C@@H](C)O)NC1=O [SPACE] (5FAM-ACTGSTQHQCG-OH; disulfide 2-10)
permeability relative to the optimized peptide 589WP ([1]; FAM conjugates, excised rat skin): about one-third the permeability of the optimized peptide 589WP | permeability relative to wild-type penetratin ([1]; FAM conjugates, excised rat skin (Fig. 1)): about half the permeability of wild-type penetratin

CC[C@H](C)[C@H](NC(=O)[C@H](CCCCN)NC(=O)[C@H](CCCCN)NC(=O)[C@H](C)NC(=O)[C@H](CC(C)C)NC(=O)[C@H](C)NC(=O)[C@H](C)NC(=O)[C@H](CC(C)C)NC(=O)[C@H](C)NC(=O)[C@H](CCCCN)NC(=O)[C@H](CC(C)C)NC(=O)[C@H](CC(N)=O)NC(=O)[C@@H](NC(=O)[C@H](CCCCN)NC(=O)CNC(=O)[C@H](CC(C)C)NC(=O)[C@H](CC(C)C)NC(=O)[C@H](Cc1ccc(O)cc1)NC(=O)CNC(=O)[C@H](C)NC(=O)[C@H](CO)NC(=O)[C@H](CC(N)=O)NC(=O)[C@H](CC(C)C)NC(=O)[C@@H](NC(=O)[C@H](Cc1c[nH]c2ccccc12)NC(=O)CNC(=O)c1ccc2c(c1)C(=O)OC21c2ccc(O)cc2Oc2cc(O)ccc21)[C@@H](C)O)[C@@H](C)CC)C(=O)N[C@@H](CC(C)C)C(=O)O [Transportan]
skin permeability compared to the other CPPs ([1]; donor 50 μmol/L): significantly higher than the other CPPs
